In brackets after ≈: the same amount, converted by molar mass. Activity calls are given as the source filed them. The calls are words filed in the database; no cut-off is given here.
How the values were obtained:
Bacillus subtilis = assay: Antibacterial activity against Bacillus subtilis MTCC 441 after 24 hrs by serial dilution technique; format: functional; details: for MIC: Bacillus subtilis, MTCC 441, 24 h
In short: (§1)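 Compounds were dissolved in DMSO as stock, diluted to 100 µg/mL in Luria broth, then two-fold serially diluted from 100 to 1.56 µg/mL. Bacteria were grown in Luria broth at 37 °C, centrifuged and washed three times with PBS. They were inoculated into each dilution in triplicate and incubated 24 h at 37 °C. Growth was read visually and spectrophotometrically. Controls were penicillin, streptomycin and DMSO. MIC is in µmol/mL.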

Pseudomonas aeruginosa = assay: Antibacterial activity against Pseudomonas aeruginosa MTCC 7952 after 24 hrs by serial dilution technique; format: functional; details: for MIC: Pseudomonas aeruginosa, MTCC 7952, 24 h; in short: as §1
Staphylococcus aureus = assay: Antibacterial activity against Staphylococcus aureus MTCC 7443 after 24 hrs by serial dilution technique; format: functional; details: for MIC: Staphylococcus aureus, MTCC 7443, 24 h; in short: as §1
Escherichia coli = assay: Antibacterial activity against Escherichia coli MTCC 42 after 24 hrs by serial dilution technique; format: functional; details: for MIC: Escherichia coli, MTCC 42, 24 h; in short: as §1
Aspergillus fumigatus = assay: Antifungal activity against Aspergillus fumigatus MTCC 2550 after 72 hrs by serial dilution technique
Candida albicans = assay: Antifungal activity against Candida albicans MTCC 183 after 72 hrs by serial dilution technique; format: functional
In short: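 Compounds were dissolved in DMSO as stock, diluted to 100 µg/mL in potato dextrose broth, then two-fold serially diluted from 100 to 1.56 µg/mL. Fungi were grown in Sabouraud dextrose broth at 28 °C: A. fumigatus for 2–3 weeks, C. albicans for 48 h. Spores were centrifuged, washed in sterile water and inoculated in triplicate, then incubated 72 h at 28 °C. MIC was assigned by CFU assay. Controls were fluconazole and DMSO.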

[1] = Aspergillus fumigatus, MTCC 2550, 72 h
[2] = Candida albicans, MTCC 183, 72 h

Compound | -logMIC (Bacillus subtilis) | MIC (Bacillus subtilis) | -logMIC (Pseudomonas aeruginosa) | MIC (Pseudomonas aeruginosa) | -logMIC (Staphylococcus aureus) | MIC (Staphylococcus aureus) | -logMIC (Escherichia coli) | MIC (Escherichia coli) | -logMIC (Aspergillus fumigatus) | MIC (Aspergillus fumigatus; [1]) | -logMIC (Candida albicans) | MIC (Candida albicans; [2]) | MIC (Aspergillus fumigatus) | MIC (Candida albicans)
COc1ccc(C23Sc4cc(Br)ccc4N=C2c2ccccc2C3=O)cc1 (stereo unspecified) | 2.15 | 7.1 µM (≈ 3.1 µg/mL) | 1.24 | 57.4 µM (≈ 25 µg/mL) | 2.15 | 7.1 µM (≈ 3.1 µg/mL) | 1.84 | 14.3 µM (≈ 6.24 µg/mL) | 1.84 | 14.3 µM (≈ 6.24 µg/mL) | 1.84 | 14.3 µM (≈ 6.24 µg/mL) | – | –
Cc1ccc2c(c1)SC1(c3ccc(Cl)cc3)C(=O)c3ccccc3C1=N2 (stereo unspecified) | 1.18 | 66.5 µM (≈ 25 µg/mL) | 1.18 | 66.6 µM (≈ 25 µg/mL) | – | – | 1.18 | 66.6 µM (≈ 25 µg/mL) | 0.88 | 133 µM (≈ 50.1 µg/mL) | 1.18 | 66.6 µM (≈ 25 µg/mL) | – | –
COc1ccc(C23Sc4cc(OC)ccc4N=C2c2ccccc2C3=O)cc1 (stereo unspecified) | 2.4 | 4 µM (≈ 1.55 µg/mL) | – | – | 1.79 | 16.1 µM (≈ 6.24 µg/mL) | 1.79 | 16.1 µM (≈ 6.24 µg/mL) | 1.19 | 64.5 µM (≈ 25 µg/mL) | 1.19 | 64.5 µM (≈ 25 µg/mL) | – | –
COc1ccc2c(c1)SC1(c3ccc(C)cc3)C(=O)c3ccccc3C1=N2 (stereo unspecified) | 1.17 | 67.3 µM (≈ 25 µg/mL) | 1.47 | 33.6 µM (≈ 12.5 µg/mL) | 0.87 | 135 µM (≈ 50 µg/mL) | 2.38 | 4.2 µM (≈ 1.56 µg/mL) | 1.17 | 67.3 µM (≈ 25 µg/mL) | 1.77 | 16.8 µM (≈ 6.24 µg/mL) | – | –
COc1ccc(C23Sc4ccccc4N=C2c2ccccc2C3=O)cc1 (stereo unspecified) | – | – | – | – | 0.85 | 140 µM (≈ 50 µg/mL) | 1.15 | 70 µM (≈ 25 µg/mL) | – | – | – | – | inactive | inactive
Cc1ccc(C23Sc4cc(Br)ccc4N=C2c2ccccc2C3=O)cc1 (stereo unspecified) | 1.53 | 29.8 µM (≈ 12.5 µg/mL) | 1.23 | 59.4 µM (≈ 25 µg/mL) | 0.92 | 119 µM (≈ 50.1 µg/mL) | 1.23 | 59.4 µM (≈ 25 µg/mL) | 0.92 | 119 µM (≈ 50.1 µg/mL) | 0.92 | 119 µM (≈ 50.1 µg/mL) | – | –
Cc1ccc(C23Sc4cc(C)ccc4N=C2c2ccccc2C3=O)cc1 (stereo unspecified) | 0.85 | 141 µM (≈ 50 µg/mL) | 1.15 | 70.4 µM (≈ 25 µg/mL) | – | – | 1.45 | 35.2 µM (≈ 12.5 µg/mL) | 0.85 | 141 µM (≈ 50 µg/mL) | 1.15 | 70.4 µM (≈ 25 µg/mL) | – | –
O=C1c2ccccc2C2=Nc3ccc(Br)cc3SC12c1ccccc1 (stereo unspecified) | 1.21 | 61.7 µM (≈ 25.1 µg/mL) | 1.81 | 15.4 µM (≈ 6.26 µg/mL) | 0.91 | 123 µM (≈ 50.1 µg/mL) | 1.21 | 61.7 µM (≈ 25.1 µg/mL) | 1.51 | 30.8 µM (≈ 12.5 µg/mL) | 1.51 | 30.8 µM (≈ 12.5 µg/mL) | – | –
COc1ccc2c(c1)SC1(c3ccccc3)C(=O)c3ccccc3C1=N2 (stereo unspecified) | 1.15 | 70 µM (≈ 25 µg/mL) | 1.46 | 35 µM (≈ 12.5 µg/mL) | 0.85 | 140 µM (≈ 50 µg/mL) | – | – | – | – | – | – | inactive | inactive
OC(Cn1cncn1)(Cn1cncn1)c1ccc(F)cc1F [FLUCONAZOLE] | – | – | – | – | – | – | – | – | – | 10.1 µM (≈ 3.09 µg/mL) | – | 10.1 µM (≈ 3.09 µg/mL) | – | –
O=C1c2ccccc2C2=Nc3ccc(Br)cc3SC12c1ccc(Cl)cc1 (stereo unspecified) | 1.55 | 28.4 µM (≈ 12.5 µg/mL) | 1.24 | 57 µM (≈ 25.1 µg/mL) | 2.15 | 7.1 µM (≈ 3.13 µg/mL) | 1.24 | 56.9 µM (≈ 25.1 µg/mL) | 1.55 | 28.4 µM (≈ 12.5 µg/mL) | 1.55 | 28.4 µM (≈ 12.5 µg/mL) | – | –
COc1ccc(C23Sc4cc(C)ccc4N=C2c2ccccc2C3=O)cc1 (stereo unspecified) | 1.47 | 33.6 µM (≈ 12.5 µg/mL) | 1.17 | 67.3 µM (≈ 25 µg/mL) | 1.17 | 67.3 µM (≈ 25 µg/mL) | 1.17 | 67.3 µM (≈ 25 µg/mL) | 0.87 | 135 µM (≈ 50 µg/mL) | 1.47 | 33.6 µM (≈ 12.5 µg/mL) | – | –
O=C1c2ccccc2C2=Nc3ccccc3SC12c1ccccc1 (stereo unspecified) | 1.12 | 76.4 µM (≈ 25 µg/mL) | 1.42 | 38.2 µM (≈ 12.5 µg/mL) | 0.82 | 153 µM (≈ 50 µg/mL) | 1.42 | 38.2 µM (≈ 12.5 µg/mL) | 1.12 | 76.4 µM (≈ 25 µg/mL) | 1.12 | 76.4 µM (≈ 25 µg/mL) | – | –
COc1ccc2c(c1)SC1(c3ccc(Cl)cc3)C(=O)c3ccccc3C1=N2 (stereo unspecified) | 1.5 | 31.9 µM (≈ 12.5 µg/mL) | 1.19 | 63.9 µM (≈ 25 µg/mL) | 1.8 | 15.9 µM (≈ 6.23 µg/mL) | 1.19 | 63.9 µM (≈ 25 µg/mL) | 1.5 | 31.9 µM (≈ 12.5 µg/mL) | 1.5 | 31.9 µM (≈ 12.5 µg/mL) | – | –
CN[C@@H]1[C@H](O[C@H]2[C@H](O[C@H]3[C@H](O)[C@@H](O)[C@H](N=C(N)N)[C@@H](O)[C@@H]3N=C(N)N)O[C@@H](C)[C@]2(O)C=O)O[C@@H](CO)[C@H](O)[C@H]1O [STREPTOMYCIN] | – | 10.7 µM (≈ 6.22 µg/mL) | – | 2.6 µM (≈ 1.51 µg/mL) | – | 10.7 µM (≈ 6.22 µg/mL) | – | 5.3 µM (≈ 3.08 µg/mL) | – | – | – | – | – | –
CC1(C)S[C@@H]2[C@H](NC(=O)Cc3ccccc3)C(=O)N2[C@H]1C(=O)O [PENICILLIN G] | – | 4.6 µM (≈ 1.54 µg/mL) | – | 18.7 µM (≈ 6.25 µg/mL) | – | 4.6 µM (≈ 1.54 µg/mL) | – | 37.4 µM (≈ 12.5 µg/mL) | – | – | – | – | – | –
O=C1c2ccccc2C2=Nc3ccccc3SC12c1ccc(Cl)cc1 (stereo unspecified) | 1.46 | 34.6 µM (≈ 12.5 µg/mL) | – | – | 0.86 | 138 µM (≈ 50.1 µg/mL) | 2.37 | 4.3 µM (≈ 1.56 µg/mL) | – | – | – | – | inactive | inactive
Cc1ccc2c(c1)SC1(c3ccccc3)C(=O)c3ccccc3C1=N2 (stereo unspecified) | 0.83 | 146 µM (≈ 50 µg/mL) | 1.13 | 73.3 µM (≈ 25 µg/mL) | 2.35 | 4.5 µM (≈ 1.54 µg/mL) | – | – | 1.14 | 73.2 µM (≈ 25 µg/mL) | 1.44 | 36.6 µM (≈ 12.5 µg/mL) | – | –
Cc1ccc(C23Sc4ccccc4N=C2c2ccccc2C3=O)cc1 (stereo unspecified) | 1.14 | 73.2 µM (≈ 25 µg/mL) | 1.14 | 73.2 µM (≈ 25 µg/mL) | 0.53 | 293 µM (≈ 100 µg/mL) | – | – | – | – | – | – | inactive | inactive

— ChEMBL document CHEMBL2034864, “Synthesis, characterization, antimicrobial activities and QSAR studies of some 10a-phenylbenzo[b]indeno[1,2-e][1,4]thiazin-11(10aH)-ones” (2012)
